Reference: ChEMBL document CHEMBL1122568, “Synthesis and anticonvulsant activity of some substituted lactams and amides” (J Med Chem, 1984)

How the values were obtained:
[1] = tested on: Mus sp.; test: Anticonvulsant activity was evaluated by metrazole-induced convulsion test and was determined 30 min after subcutaneous administration; format: functional
Summary of the method: (§1)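 Secondary evaluation in mice. Compound was given intraperitoneally in 30% polyethylene glycol 400. Median effective dose (ED50) was determined against maximal electroshock (MES) or subcutaneous Metrazol (scMet) convulsions. Median toxic dose (TD50) was determined by the rotorod test. All were read 30 min after dosing.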

[2] = tested on: Mus sp.; test: Anticonvulsant activity was evaluated by maximal electroshock induced convulsion test and was determined 30 min after subcutaneous administration; format: functional
[3] = tested on: Mus musculus; test: Anticonvulsant activity was evaluated by rotarod toxicity test and was determined 30 min after administration; format: organism-based; conditions: in vivo, 0.5 h; summary of the method: as §1
[4] = tested on: Mus sp.; test: (§2) Anticonvulsant activity was evaluated by rotarod toxicity test and was determined 30 min after subcutaneous administration; format: organism-based; conditions: in vivo, sc, 0.5 h
[5] = tested on: Mus musculus; test: Number of animal protected out of 1 was evaluated by metrazole-induced convulsion test at 30 min after subcutaneous administration of >300 mg/kg; format: functional
Summary of the method: (§3)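 Preliminary screen in small groups of mice (1-4) at 30, 100 and 300 mg/kg. Protection against MES or scMet convulsions, or rotorod toxicity, was scored at 30 min and 4 h after dosing. The smallest dose giving activity was recorded for each test.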

[6] = tested on: Mus musculus; test: Number of animals protected out of 1 was evaluated by rotarod toxicity test and was determined 30 min t 30 min after subcutaneous administration of >300 mg/kg; format: functional
[7] = tested on: Mus sp.; test: Number of animals protected out of 1 was evaluated by maximal electroshock induced convulsion test at 30 min after subcutaneous administration of >300 mg/kg; format: functional; summary of the method: as §3
[8] = as §2; format: organism-based; conditions: mouse, in vivo, sc
[9] = tested on: Mus musculus; test: Anticonvulsant activity was evaluated by metrazole-induced convulsion test after subcutaneous administration; format: functional; conditions: sc; summary of the method: as §1
[10] = tested on: Mus musculus; test: Anticonvulsant activity was evaluated by maximal electroshock induced convulsion test after subcutaneous administration; format: functional; conditions: sc
[11] = tested on: Mus musculus; test: Number of animal protected out of 4 was evaluated by metrazole-induced convulsion test at 30 min after subcutaneous administration of >300 mg/kg; format: functional; summary of the method: as §3
[12] = tested on: Mus sp.; test: Number of animals protected out of 4 was evaluated by rotarod toxicity test and was determined 30 min t 30 min after subcutaneous administration of >300 mg/kg; format: functional; summary of the method: as §3
[13] = Anticonvulsant activity was evaluated by rotarod toxicity test after subcutaneous administration; format: organism-based; conditions: mouse, in vivo, sc
[14] = Anticonvulsant activity was evaluated by rotarod toxicity test after subcutaneous administration.; format: organism-based; conditions: mouse, in vivo, sc
[15] = tested on: Mus musculus; test: Number of animals protected out of 1 was evaluated by maximal electroshock induced convulsion test at 30 min after subcutaneous administration of 300 mg/kg; format: functional; summary of the method: as §3
[16] = tested on: Mus musculus; test: Number of animal protected out of 1 was evaluated by metrazole-induced convulsion test at 30 min after subcutaneous administration of 30 mg/kg; format: functional; summary of the method: as §3
[17] = tested on: Mus musculus; test: Anticonvulsant activity was evaluated by maximal electroshock induced convulsion test after subcutaneous administration.; format: functional; conditions: sc
[18] = tested on: Mus musculus; test: Number of animals protected out of 4 was evaluated by maximal electroshock induced convulsion test at 30 min after subcutaneous administration of >300 mg/kg; format: functional; summary of the method: as §3

SMILES	Activity [1]	Activity [2]	Activity [4]	No. of animals protected [5]	No. of animals protected [7]	ED50 [9]	No. of animals protected [12]	other results
O=C(CBr)OC1(c2ccccc2)CCCNC1=O (centres undefined)	300 mg/kg	>300 mg/kg	–	–	–	–	–	Activity [3]: > 300 mg/kg
CCOC(=O)N(C)C(=O)C(CC)(OCc1ccccc1)c1ccccc1 (centres undefined)	>300 mg/kg	>300 mg/kg	> 300 mg/kg	0	0	–	–	No. of animals protected [6]: 0
COC1(c2ccccc2)CCCNC1=O (centres undefined)	300 mg/kg	100 mg/kg	300 mg/kg	–	1	49.6 mg/kg	4	TD50 at 0.5 h [8]: 239 mg/kg; ED50 [10]: 121 mg/kg; No. of animals protected [11]: 4
CCOC(=O)N1CCCC(OCC2CCCCC2)(c2ccccc2)C1=O (centres undefined)	>300 mg/kg	>300 mg/kg	> 300 mg/kg	0	0	–	0	–
CCOC(=O)N1CCCC(c2ccccc2)C1=O (centres undefined)	>300 mg/kg	>300 mg/kg	> 300 mg/kg	0	0	–	0	–
O=C(CCl)N1CCCC(O)(c2ccccc2)C1=O (centres undefined)	>300 mg/kg	>300 mg/kg	> 300 mg/kg	–	–	–	–	–
O=C(CCCl)NCc1ccccc1 [BECLAMIDE]	–	–	–	–	–	117 mg/kg	–	TD50 [13]: 278 mg/kg; ED50 [10]: 185 mg/kg
CCOC(=O)NCCCC(O)(C(=O)OC)c1ccccc1 (centres undefined)	>300 mg/kg	>300 mg/kg	> 300 mg/kg	0	0	–	–	No. of animals protected [6]: 0
O=C1NCCCC1(O)c1ccccc1 (centres undefined)	>300 mg/kg	>300 mg/kg	> 300 mg/kg	0	0	–	0	–
CCC(O)(C(=O)NC)c1ccccc1 (centres undefined)	>300 mg/kg	300 mg/kg	> 300 mg/kg	0	1	–	0	–
CCOC(=O)N1CCCC(N)(c2ccccc2)C1=O (centres undefined)	300 mg/kg	300 mg/kg	–	1	1	–	4	Activity [3]: 300 mg/kg
CN1CCCC(O)(c2ccccc2)C1=O (centres undefined)	300 mg/kg	100 mg/kg	–	–	1	128 mg/kg	0	TD50 [13]: 350 mg/kg; ED50 [10]: 84.4 mg/kg; Activity [3]: > 300 mg/kg; No. of animals protected [11]: 4
CCCC(C)(COC(N)=O)COC(N)=O [MEPROBAMATE]	–	–	–	–	–	31.5 mg/kg	–	TD50 [14]: 125 mg/kg; ED50 [10]: 120 mg/kg
CCC(OCc1ccccc1)(C(=O)NC)c1ccccc1 (centres undefined)	>300 mg/kg	>300 mg/kg	> 300 mg/kg	0	0	–	0	–
CCCC(C)OC(=O)N1CCCC(O)(c2ccccc2)C1=O (centres undefined)	300 mg/kg	300 mg/kg	> 300 mg/kg	–	1	–	0	No. of animals protected [11]: 1
CCOC(=O)N1CCCC(O)(c2ccccc2)C1=O (centres undefined)	30 mg/kg	300 mg/kg	> 300 mg/kg	–	–	124 mg/kg	0	TD50 [13]: 451 mg/kg; ED50 [10]: 132 mg/kg; No. of animals protected [15]: 1; No. of animals protected [16]: 1
CCCC(CCC)C(=O)O [VALPROIC ACID]	–	–	–	–	–	149 mg/kg	–	–
CCOC(=O)N1CCCC(OC(C)=O)(c2ccccc2)C1=O (centres undefined)	>300 mg/kg	>300 mg/kg	–	0	0	–	0	Activity [3]: > 300 mg/kg
NC(=O)NC(=O)Cc1ccccc1 [PHENACEMIDE]	–	–	–	–	–	–	–	TD50 [14]: 421 mg/kg; ED50 [17]: 87.3 mg/kg
CCOC(=O)N1CCCC(Cl)(c2ccccc2)C1=O (centres undefined)	300 mg/kg	>300 mg/kg	> 300 mg/kg	–	–	–	–	–
CCOC(=O)N1CCCC(OC)(c2ccccc2)C1=O (centres undefined)	300 mg/kg	300 mg/kg	> 300 mg/kg	1	–	124 mg/kg	0	TD50 [13]: > 300 mg/kg; No. of animals protected [18]: 2; ED50 [10]: 225 mg/kg
